Test results taken from ChEMBL document CHEMBL2434843, “Synthesis and evaluation of α-ketotriazoles and α,β-diketotriazoles as inhibitors of Mycobacterium tuberculosis” (Eur J Med Chem, 2013).
Converted amounts (≈) assume the structure as drawn.

Legend:
HCT-116 = assay: Cytotoxicity against human HCT116 cells after 4 days by WST-1 assay; format: functional, cell-based; details: HCT-116, 96 h
Procedure, shortened: (§1)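 Cells were cultured in DMEM with 10% fetal calf serum and seeded at 3000 per well. After 24 h they were treated with 100 nM to 50 μM compound, 8 replicates per concentration, for 4 days. Viability was read by WST-1 and reported as IC50.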

[1] = Cytotoxicity against human GM637 cells after 4 days by WST-1 assay; format: cell-based; details: GM637, 96 h; procedure, shortened: as §1
[2] = test system: Mycobacterium tuberculosis; assay: Antitubercular activity against Mycobacterium tuberculosis H37Rv assessed as growth inhibition after 21 days by micro-broth dilution method; format: functional; details: 504 h
[3] = test system: Mycobacterium tuberculosis; assay: Antitubercular activity against Mycobacterium tuberculosis H37Rv assessed as growth inhibition; format: functional
Procedure, shortened: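 M. tuberculosis H37Rv grown at 37 °C in Middlebrook 7H9 with 0.05% Tween 80, or on 7H11 agar with OADC. Culture dilutions of about 10^5-10^6 cfu/ml were streaked onto 7H11 plates holding 0.25 µg/mL to 40 µg/mL drug. Plates were incubated at 37 °C for about 21 days, and MIC was read from visual growth.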

| SMILES | IC50 (HCT-116) [µM] | IC50 [1] [µM] | MIC [2] [µM] | MIC [3] [µg/mL] |
| --- | --- | --- | --- | --- |
| CCCCCCCCn1cc(C(=O)Cc2ccccc2)nn1 | > 50 | > 50 | – | – |
| NNC(=O)c1ccncc1 [ISONIAZID] | – | – | 0.4 (≈ 0.0549 µg/mL) | – |
| COc1ccccc1C(=O)C(=O)c1cn(Cc2ccccc2)nn1 | > 50 | > 50 | 12.4 (≈ 4 µg/mL) | – |
| COc1cc(Cn2cc(C(=O)C(=O)c3ccc([N+](=O)[O-])cc3)nn2)cc(OC)c1 | > 50 | > 50 | 161 (≈ 64 µg/mL) | – |
| O=C(Cc1ccccc1)c1cn(Cc2ccc([N+](=O)[O-])cc2)nn1 | > 50 | > 50 | – | – |
| O=C(C(=O)c1ccc(Cl)cc1Cl)c1cn(Cc2ccc([N+](=O)[O-])cc2)nn1 | > 50 | > 50 | 79 (≈ 32 µg/mL) | – |
| O=C(C(=O)c1cn(Cc2ccccc2)nn1)c1ccccc1 | > 50 | > 50 | 172 (≈ 50 µg/mL) | – |
| O=C(Cc1ccccc1)c1cn(Cc2ccccc2)nn1 | > 50 | > 50 | – | – |
| O=C(C(=O)c1ccc(Cl)cc1Cl)c1cn(CCc2ccccc2)nn1 | > 50 | > 50 | 13.4 (≈ 5.01 µg/mL) | – |
| Cc1cc(C)cc(Cn2cc(C(=O)Cc3ccccc3)nn2)c1 | > 50 | > 50 | – | – |
| CCCCCCCCn1cc(C(=O)Cc2ccc(Cl)cc2Cl)nn1 | – | – | 20.9 (≈ 7.7 µg/mL) | – |
| COc1ccc(C(=O)C(=O)c2cn(Cc3ccccc3)nn2)cc1 | > 50 | > 50 | 7.6 (≈ 2.44 µg/mL) | – |
| COc1cc(Cn2cc(C(=O)C(=O)c3ccc(Cl)cc3Cl)nn2)cc(OC)c1 | > 50 | > 50 | 9.51 (≈ 4 µg/mL) | – |
| Cc1cc(C)cc(Cn2cc(C(=O)C(=O)c3ccccc3)nn2)c1 | > 50 | > 50 | 50 (≈ 16 µg/mL) | – |
| O=C(C(=O)c1cn(Cc2ccc([N+](=O)[O-])cc2)nn1)c1ccccc1 | > 50 | > 50 | 11.9 (≈ 4 µg/mL) | – |
| COc1cc(Cn2cc(C(=O)C(=O)c3ccccc3OC)nn2)cc(OC)c1 | > 50 | > 50 | 21 (≈ 8.01 µg/mL) | – |
| COc1ccc(C(=O)C(=O)c2cn(CCc3ccccc3)nn2)cc1 | > 50 | > 50 | > 95.4 | – |
| O=C(C(=O)c1cn(Cc2ccccc2)nn1)c1ccc([N+](=O)[O-])cc1 | > 50 | > 50 | 95.1 (≈ 32 µg/mL) | – |
| CCCCCCCCn1cc(C(=O)C(=O)c2ccccc2)nn1 | – | – | 51 (≈ 16 µg/mL) | – |
| O=C(Cc1ccc(Cl)cc1Cl)c1cn(CCc2ccccc2)nn1 | – | – | > 88.8 | – |
| O=C(C(=O)c1ccc(Cl)cc1Cl)c1cn(Cc2ccccc2)nn1 | > 50 | > 50 | 6.9 (≈ 2.49 µg/mL) | – |
| O=C(Cc1ccc(Cl)cc1Cl)c1cn(Cc2ccccc2)nn1 | > 50 | > 50 | – | – |
| COc1ccc(CCn2cc(C(=O)C(=O)c3ccc(OC)cc3)nn2)cc1 | – | – | > 87.6 | – |
| COc1ccc(CCn2cc(C(=O)Cc3ccc(OC)cc3)nn2)cc1 | – | – | > 91.1 | – |
| COc1ccc(CC(=O)c2cn(CCc3ccccc3)nn2)cc1 | – | – | > 112 | – |
| CCCCCCCCn1cc(C(=O)C(=O)c2ccc(Cl)cc2Cl)nn1 | > 50 | > 50 | 80.7 (≈ 30.9 µg/mL) | – |
| COC(=O)c1ccc(Cn2cc(C(=O)C(=O)c3ccc(Cl)cc3Cl)nn2)o1 | – | – | 39.2 (≈ 16 µg/mL) | – |
| COc1cc(Cn2cc(C(=O)C(=O)c3ccccc3)nn2)cc(OC)c1 | > 50 | > 50 | 11.4 (≈ 4 µg/mL) | – |
| O=C(C(=O)c1ccc(Cl)cc1Cl)c1cn(C2CCCCC2)nn1 | – | – | 43.7 (≈ 15.4 µg/mL) | – |
| CCCCCCCCc1cn(CC(=O)OCC)nn1 | – | – | – | 1.9 (≈ 7.11 µM) |
